Here are results for seven compounds from ChEMBL document CHEMBL1122752, “Nucleosides. 129. Synthesis of antiviral nucleosides: 5-alkenyl-1-(2-deoxy-2-fluoro-beta-D-arabinofuranosyl)uracils” (J Med Chem, 1984).

Some results are limits rather than exact numbers.

For series [1], the system named is Vero. Put plainly: In vitro antiviral activity was determined by plaque-reduction assay in HSV-2 (strain G) infected Vero cell monolayers. In kind it is functional. As to conditions: Chlorocebus sabaeus, read-out: ED50 (the source's name). Put shortly:
(§1)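 Vero cell monolayers infected with about 20–30 pfu per well (HSV-1 strain 2931 or HSV-2 strain G), 2 h incubation, then overlaid with maintenance medium containing various drug concentrations. Plaques counted after 2 days of development. ED50 (50% plaque reduction) calculated by linear regression. Values are the mean of three separate experiments run in parallel.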
For orientation: Plaque reduction counts the foci of infection that form in a cell layer.

The nature of series [2]: Cytotoxicity expressed as ID50 which is the concentration required for 50% growth inhibition of normal human lymphocytes. As to conditions: read-out: ID50 (the source's name). Put shortly: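 Normal human lymphoblasts stimulated with PHA; drug concentration causing 50% inhibition of replication (ID50) determined; values are means of three separate experiments run in parallel.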

In series [3] the test system is Vero. Kind of series: In vitro antiviral activity was determined by plaque-reduction assay in HSV-1(strain 2931) infected Vero cell monolayers. It counts as functional. As to conditions: Chlorocebus sabaeus, read-out: ED50 (the source's name). Put shortly: as §1

In the case of `O=c1[nH]c(=O)n([C@@H]2O[C@H](CO)[C@@H](O)[C@@H]2F)cc1/C=C/Cl`, the EC50 stood at 6.9 µM in the series on Vero [1] and 540 nM in the series with Vero [3]. Further, the GI50 in series [2] is greater than 100 µM.

`O=c1[nH]c(=O)n([C@H]2O[C@@H](CO)[C@H](O)[C@@H]2F)cc1/C=C/Br`: the EC50 with Vero [1] was 13.9 µM; in the series with Vero [3] it was 400 nM. Moreover, the GI50 in series [2] was greater than 100 µM.

Consider `Nc1nc(=O)n([C@@H]2O[C@H](CO)[C@@H](O)[C@H]2F)cc1I`, for which the figures for the EC50 with Vero [1] and with Vero [3] were 0.014 µM and 24 nM, respectively. In series [2], the GI50 is 8.6 µM.

In the case of `O=c1[nH]c(=O)n([C@H]2C[C@H](O)[C@@H](CO)O2)cc1/C=C/Br` [BRIVUDINE], the EC50 came to 13 µM in the series on Vero [1] and 70 nM in the series with Vero [3].

For `C=Cc1cn([C@@H]2O[C@H](CO)[C@@H](O)[C@H]2F)c(=O)[nH]c1=O`, the EC50 is 0.69 µM in the series with Vero [1] and 160 nM in the series on Vero [3]. Moreover, the GI50 in series [2] is greater than 100 µM.

As to `O=c1[nH]c(=O)n([C@@H]2O[C@H](CO)[C@@H](O)[C@@H]2F)cc1/C=C/I`, the EC50 was found to be 17.3 µM in the series with Vero [1] and 1100 nM with Vero [3]. Further, the GI50 in series [2] was greater than 100 µM.

In the case of `CCc1cn([C@H]2O[C@@H](CO)[C@H](O)[C@@H]2F)c(=O)[nH]c1=O`, the EC50 in the series with Vero [1] was found to be 0.65 µM; with Vero [3], 240 nM. In addition, in series [2], the GI50 was greater than 100 µM.
